Test results: ChEMBL document CHEMBL4715928, “Discovery of Dipeptides as Potent Botulinum Neurotoxin A Light-Chain Inhibitors” (ACS Med Chem Lett, 2021)

Experiments:
[1] = Zinc chelating activity mediated inhibition of Clostridium botulinum BoNT/A LC activity using SNAPtide as substrate measured for 10 mins by FRET assay
Outline: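 BoNT/A light chain at 20 nM was incubated with 8 μM SNAPtide substrate across a range of dipeptide concentrations. IC50 values were derived from the concentration series.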

Clostridium botulinum = assay: Zinc chelating activity mediated inhibition of Clostridium botulinum BoNT/A LC activity at 15 uM using SNAPtide as substrate measured for 10 mins by FRET assay relative to control
Outline: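 Recombinant BoNT/A light chain at 20 nM, 8 μM SNAPtide FRET substrate, each dipeptide tested at 15 μM. Reactions were run in triplicate, and percent inhibition is the mean of the three.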

| Structure (SMILES) | IC50 [1] | inhibition (Clostridium botulinum) |
| --- | --- | --- |
| CC[C@H](C)[C@H](NC(=O)[C@@H](NS(=O)(=O)c1cc(Cl)cc(Cl)c1)C(C)C)C(=O)NO | 69 nM |  |
| CC[C@H](C)[C@H](NC(=O)[C@H](CC(C)C)NS(=O)(=O)c1ccc(-c2ccc(Cl)cc2)cc1)C(=O)NO |  | 100% |
| CC[C@H](C)[C@H](NC(=O)[C@H](Cc1ccccc1)NS(=O)(=O)c1cccc(C(C)(C)C)c1)C(=O)NO |  | 93% |
| CC[C@H](C)[C@H](NC(=O)[C@@H](NS(=O)(=O)c1ccc(-c2ccc(Cl)cc2)cc1)C(C)C)C(=O)NO | 2900 nM |  |
| CCC[C@H](NC(=O)[C@@H](NS(=O)(=O)c1ccc(-c2ccc(Cl)cc2)cc1)[C@@H](C)CC)C(=O)NO | 1000 nM |  |
| CC[C@H](C)[C@H](NS(=O)(=O)c1ccc(-c2ccc(Cl)cc2)cc1)C(=O)NCC(=O)NO |  | 18% |
| CC[C@H](C)[C@H](NC(=O)[C@@H](Cc1ccccc1)NS(=O)(=O)c1ccc(-c2ccc(Cl)cc2)cc1)C(=O)NO |  | 41% |
| CC[C@H](C)[C@H](NC(=O)[C@H](Cc1ccccc1)NS(=O)(=O)c1ccccc1)C(=O)NO |  | 52% |
| CC[C@H](C)[C@H](NC(=O)[C@H](C)NS(=O)(=O)c1ccc(-c2ccc(Cl)cc2)cc1)C(=O)NO |  | 31% |
| CC[C@H](C)[C@H](NC(=O)[C@H](Cc1ccccc1)NS(=O)(=O)c1ccc(-c2ccccc2)cc1)C(=O)NO |  | 77% |
| CC[C@H](C)[C@H](NS(=O)(=O)c1ccc(-c2ccc(Cl)cc2)cc1)C(=O)NCCC(=O)NO |  | 62% |
| CC[C@H](C)[C@H](NC(=O)[C@H](Cc1ccccc1)NS(=O)(=O)c1cccc(Cl)c1)C(=O)NO |  | 79% |
| CCC[C@H](NC(=O)[C@@H](NS(=O)(=O)c1cc(Cl)cc(Cl)c1)[C@@H](C)CC)C(=O)NO | 89 nM |  |
| CC[C@H](C)[C@@H](NC(=O)[C@@H](Cc1ccccc1)NS(=O)(=O)c1ccc(-c2ccc(Cl)cc2)cc1)C(=O)NO |  | 63% |
| CC[C@H](C)[C@H](NS(=O)(=O)c1cc(Cl)cc(Cl)c1)C(=O)N[C@@H](CC(C)C)C(=O)NO | 150 nM |  |
| CC[C@H](C)[C@H](NC(=O)C(C)(C)NS(=O)(=O)c1ccc(-c2ccc(Cl)cc2)cc1)C(=O)NO |  | 84% |
| CC[C@H](C)[C@H](NS(=O)(=O)c1ccc(-c2ccc(Cl)cc2)cc1)C(=O)N[C@@H](C(=O)NO)[C@@H](C)CC |  | 57% |

| Structure (SMILES) | IC50 [1] | inhibition (Clostridium botulinum) |
| --- | --- | --- |
| CC[C@H](C)[C@@H](NC(=O)[C@H](NS(=O)(=O)c1ccc(-c2ccc(Cl)cc2)cc1)[C@@H](C)CC)C(=O)NO |  | 48% |
| CC[C@H](C)[C@H](NC(=O)[C@H](Cc1ccccc1)NS(=O)(=O)c1c(Cl)cccc1Cl)C(=O)NO |  | 83% |
| CC[C@H](C)[C@@H](NS(=O)(=O)c1ccc(-c2ccc(Cl)cc2)cc1)C(=O)N[C@@H](Cc1ccccc1)C(=O)NO |  | 62% |
| CC[C@H](C)[C@H](NC(=O)[C@H](Cc1ccccc1)NS(=O)(=O)c1ccc(Br)cc1)C(=O)NO |  | 87% |
| CCOc1ccc(S(=O)(=O)N[C@@H](Cc2ccccc2)C(=O)N[C@H](C(=O)NO)[C@@H](C)CC)cc1OCC |  | 22% |
| CC[C@H](C)[C@H](NC(=O)[C@H](NS(=O)(=O)c1ccc(-c2ccc(Cl)cc2)cc1)[C@@H](C)CC)C(=O)NO |  | 69% |
| CC[C@H](C)[C@H](NS(=O)(=O)c1ccc(-c2ccc(Cl)cc2)cc1)C(=O)N[C@@H](Cc1ccccc1)C(=O)NO |  | 44% |
| CC[C@H](C)[C@H](NC(=O)[C@H](Cc1ccccc1)NS(=O)(=O)c1ccc(-c2ccc(Cl)cc2)cc1)C(=O)NO | 2400 nM | 100% |
| CC(C)[C@H](NC(=O)[C@H](Cc1ccccc1)NS(=O)(=O)c1cc(Cl)cc(Cl)c1)C(=O)NO | 21 nM |  |
| CC[C@H](C)[C@H](NS(=O)(=O)c1ccc(-c2ccc(Cl)cc2)cc1)C(=O)NC(C)(C)C(=O)NO |  | 11% |
| CC[C@H](C)[C@H](NC(=O)[C@H](Cc1ccccc1)NS(=O)(=O)c1ccc(Cl)cc1)C(=O)NO |  | 77% |
| CC[C@H](C)[C@H](NS(=O)(=O)c1ccc(-c2ccc(Cl)cc2)cc1)C(=O)N[C@@H](C)C(=O)NO |  | 55% |
| CC[C@H](C)[C@H](NC(=O)[C@H](Cc1ccccc1)NS(=O)(=O)c1ccc(C2CCCCC2)cc1)C(=O)NO |  | 57% |
| CCC[C@H](NC(=O)[C@H](Cc1ccccc1)NS(=O)(=O)c1cc(Cl)cc(Cl)c1)C(=O)NO | 43 nM |  |
| CC[C@H](C)[C@H](NC(=O)[C@H](Cc1ccccc1)NS(=O)(=O)c1cc(Cl)cc(Cl)c1)C(=O)NO | 150 nM | 100% |
| CC[C@H](C)[C@H](NC(=O)[C@@H](NS(=O)(=O)c1ccc(-c2ccc(Cl)cc2)cc1)[C@@H](C)CC)C(=O)NO |  | 85% |
